Assay results taken from ChEMBL document CHEMBL4219023, “Synthesis and biological activity of novel tert-amylphenoxyalkyl (homo)piperidine derivatives as histamine H3R ligands” (Bioorg Med Chem, 2017).
Activity calls are given as the source filed them. No cut-off for these calls is given here.

Key:
Mus musculus [1] = experiment: Neurotoxicity in CF-1 albino mouse assessed as unable to grasp at 100 mg/kg, ip after 0.5 hrs by rotarod test; format: toxicity, organism-based; conditions: in vivo
Procedure, shortened: (§1)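 Anticonvulsant Screening Program (NINDS) Phase 1 neurotoxicity screen in male albino CF-1 mice. Compounds were given i.p. as suspensions in 0.5% methylcellulose at 30, 100 and/or 300 mg/kg, and animals were observed 0.5 h and 4 h after dosing. The rotarod test was scored as number of animals showing toxicity over number tested, with the kind of toxicity recorded: inability to grasp rotorod, death, diarrhea, continuous seizure activity, loss of righting reflex, myoclonic jerks or tremors.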

Mus musculus [2] = experiment: Anticonvulsant activity in CF-1 albino mouse assessed as protection against subcutaneous pentetrazole-induced seizures at 100 mg/kg, ip after 4 hrs; format: functional, organism-based
Rattus norvegicus = experiment: Anticonvulsant activity in albino Sprague-Dawley rat assessed as protection against maximal electroshock-induced seizures at 30 mg/kg, po after 0.5 to 4 hrs; format: functional, organism-based
Procedure, shortened: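 Male Sprague-Dawley rats, four per group, were given compound orally at a fixed 30 mg/kg in 0.5% methylcellulose suspension. Maximal electroshock test was read at 0.5 h and 4 h.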

Mus musculus [3] = experiment: Anticonvulsant activity in CF-1 albino mouse assessed as protection against maximal electroshock-induced seizures at 100 mg/kg, ip after 4 hrs; format: functional, organism-based
Procedure, shortened: (§2)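 Male CF-1 albino mice received compound i.p. as a suspension in 0.5% methylcellulose (30, 100 or 300 mg/kg). Maximal electroshock seizure test read 0.5 h and 4 h after dosing. Result given as animals protected/animals tested.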

Mus musculus [4] = experiment: Anticonvulsant activity in CF-1 albino mouse assessed as protection against maximal electroshock-induced seizures at 100 mg/kg, ip after 0.5 hrs; format: functional, organism-based; procedure, shortened: as §2
Histamine H3 receptor [5] = target: T1, Histamine H3 receptor (Homo sapiens, UniProt Q9Y5N1); experiment: Displacement of [3H]Nalpha-Methylhistamine from recombinant human histamine H3 receptor expressed in HEK293 cell membranes after 90 mins by liquid scintillation counting analysis
Mus musculus [6] = experiment: Anticonvulsant activity in CF-1 albino mouse assessed as protection against subcutaneous pentetrazole-induced seizures at 30 mg/kg, ip after 0.5 hrs; format: functional, organism-based
Mus musculus [7] = experiment: Anticonvulsant activity in CF-1 albino mouse assessed as protection against maximal electroshock-induced seizures at 30 mg/kg, ip after 4 hrs; format: functional, organism-based; procedure, shortened: as §2
[8] = Lipophilicity of compound by RP-TLC analysis; format: physicochemical; conditions: methanol:acetic acid:water
Procedure, shortened: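 Reversed-phase TLC on RP-18 plates with methanol:acetic acid:water mobile phase (acid constant at 10%, methanol 85–55% in 5% steps). Spots visualised with iodine. RM values were derived from Rf and extrapolated to zero methanol to give RM0.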

Mus musculus [9] = experiment: Anticonvulsant activity in CF-1 albino mouse assessed as protection against maximal electroshock-induced seizures at 30 mg/kg, ip after 0.5 hrs; format: functional, organism-based; procedure, shortened: as §2
Mus musculus [10] = experiment: Neurotoxicity in CF-1 albino mouse assessed as death at 300 mg/kg, ip after 0.5 hrs by rotarod test; format: toxicity, organism-based; conditions: in vivo; procedure, shortened: as §1
Mus musculus [11] = experiment: Neurotoxicity in CF-1 albino mouse at 30 mg/kg, ip after 4 hrs by rotarod test; format: toxicity, organism-based; conditions: in vivo
Procedure, shortened: (§3)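 Male CF-1 mice were dosed i.p. with compound suspended in 0.5% methylcellulose (30, 100 or 300 mg/kg). Neurotoxicity was scored by rotarod 0.5 h and 4 h after dosing, as animals showing toxicity/animals tested. Type of toxicity was noted, e.g. inability to grasp the rod, tremors, death.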

Mus musculus [12] = experiment: Neurotoxicity in CF-1 albino mouse assessed as death at 100 mg/kg, ip after 4 hrs by rotarod test; format: toxicity, organism-based; conditions: in vivo; procedure, shortened: as §1
Mus musculus [13] = experiment: Anticonvulsant activity in CF-1 albino mouse assessed as protection against subcutaneous pentetrazole-induced seizures at 30 mg/kg, ip after 4 hrs; format: functional, organism-based
Mus musculus [14] = experiment: Anticonvulsant activity in CF-1 albino mouse assessed as protection against subcutaneous pentetrazole-induced seizures at 100 mg/kg, ip after 0.5 hrs; format: functional, organism-based
Mus musculus [15] = experiment: Neurotoxicity in CF-1 albino mouse at 100 mg/kg, ip after 4 hrs by rotarod test; format: toxicity, organism-based; conditions: in vivo; procedure, shortened: as §3
Mus musculus [16] = experiment: Neurotoxicity in CF-1 albino mouse assessed as death at 300 mg/kg, ip after 0.5 hrs by rotarod test; conditions: in vivo
Mus musculus [17] = experiment: Anticonvulsant activity in CF-1 albino mouse assessed as protection against maximal electroshock-induced seizures at 300 mg/kg, ip after 0.5 hrs; format: functional, organism-based; procedure, shortened: as §2
Histamine H3 receptor [18] = target: T1, Histamine H3 receptor; experiment: Displacement of [125I]Iodoproxyfan from recombinant human histamine H3 receptor expressed in CHOK1 cell membranes after 90 mins
Procedure, shortened: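 Membranes of CHO-K1 cells expressing hH3R were incubated 90 min at 25 °C, shaken at 250 rpm, with [125I]iodoproxyfan (16–50 pM) and test compound. Nonspecific binding was defined with 1 μM imetit. Separation by filtration on PEI-treated GF/B filters. Ki obtained from IC50 by Cheng-Prusoff.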

[19] = Safety index, ratio of compound IC50 to doxorubicin IC50 for HEK293 cells after 48 hrs by EZ4U non-radioactive cell proliferation assay; format: ADME, cell-based; conditions: human, read-out: Ratio IC50
CYP3A4 = CYP3A4 (Homo sapiens, UniProt P08684); experiment: Activation of recombinant human CYP3A4 using Luciferin-BE as substrate at 25 uM in presence of NADPH by P450-Glo luminescence assay relative to control; format: ADME; conditions: recombinant human CYP3A4, probe Luciferin-PPXE, in the assay text read “Luciferin-PPXE” for “Luciferin-BE”, read-out: Activity
Procedure, shortened: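 Recombinant human CYP3A4 P450-Glo luminescence assay: enzyme converts luciferin substrate to D-luciferin, then firefly luciferase is added and light output read as a measure of CYP3A4 activity. Final ligand concentrations 0.025–25 μM.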

[20] = Safety index, ratio of compound IC50 to doxorubicin IC50 for human IMR32 cells after 48 hrs by EZ4U Non-radioactive cell proliferation assay; format: ADME, cell-based; conditions: IMR-32 cells, read-out: Ratio IC50
HEK293 = experiment: Cytotoxicity against HEK293 cells assessed as reduction in cell viability after 48 hrs by EZ4U Non-radioactive cell proliferation assay; format: cell-based; conditions: Homo sapiens, HEK293, 48 h
Procedure, shortened: (§4)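 IMR-32 cells (2×10^4/well) or HEK-293 cells (1.5×10^4/well) in DMEM with 10% FBS were preincubated 24 h at 37 °C, 5% CO2. Compounds from 25 mM DMSO stocks were added at final 0.01–250 μM, with DMSO ≤1%. After 48 h, EZ4U label was added for 5 h and absorbance read at 492 nm.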

IMR-32 = experiment: Cytotoxicity against human IMR32 cells assessed as reduction in cell viability after 48 hrs by EZ4U Non-radioactive cell proliferation assay; format: cell-based; conditions: IMR-32, 48 h; procedure, shortened: as §4
Histamine H3 receptor [21] = target: T1, Histamine H3 receptor; experiment: Antagonist activity at recombinant human histamine H3 receptor expressed in HEK293 cells assessed as inhibition of forskolin-stimulated intracellular cAMP accumulation after 30 mins by TR-FRET TR-FRET assay; format: functional, cell-based
Procedure, shortened: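 TR-FRET cAMP immunoassay in HEK293 cells stably expressing hH3R, 300 cells/well. (R)-α-methylhistamine (15 nM), forskolin (10 μM) and antagonist (0.1 nM–10 μM) added together. Stimulation 30 min at room temperature, then Eu-cAMP tracer and ULight anti-cAMP antibody added for 1 h. Mean of three experiments, each in triplicate.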

Mus musculus [22] = experiment: Anticonvulsant activity in CF-1 albino mouse assessed as protection against maximal electroshock-induced seizures at 300 mg/kg, ip after 4 hrs; format: functional, organism-based; procedure, shortened: as §2
Mus musculus [23] = experiment: Anticonvulsant activity in CF-1 albino mouse assessed as protection against subcutaneous pentetrazole-induced seizures at 300 mg/kg, ip after 0.5 hrs; format: functional, organism-based
Mus musculus [24] = experiment: Anticonvulsant activity in CF-1 albino mouse assessed as protection against subcutaneous pentetrazole-induced seizures at 300 mg/kg, ip after 4 hrs; format: functional, organism-based
Mus musculus [25] = experiment: Neurotoxicity in CF-1 albino mouse at 30 mg/kg, ip after 0.5 hrs by rotarod test; format: toxicity, organism-based; conditions: in vivo; procedure, shortened: as §3

Chain of CYP3A4 (P08684 whole entry): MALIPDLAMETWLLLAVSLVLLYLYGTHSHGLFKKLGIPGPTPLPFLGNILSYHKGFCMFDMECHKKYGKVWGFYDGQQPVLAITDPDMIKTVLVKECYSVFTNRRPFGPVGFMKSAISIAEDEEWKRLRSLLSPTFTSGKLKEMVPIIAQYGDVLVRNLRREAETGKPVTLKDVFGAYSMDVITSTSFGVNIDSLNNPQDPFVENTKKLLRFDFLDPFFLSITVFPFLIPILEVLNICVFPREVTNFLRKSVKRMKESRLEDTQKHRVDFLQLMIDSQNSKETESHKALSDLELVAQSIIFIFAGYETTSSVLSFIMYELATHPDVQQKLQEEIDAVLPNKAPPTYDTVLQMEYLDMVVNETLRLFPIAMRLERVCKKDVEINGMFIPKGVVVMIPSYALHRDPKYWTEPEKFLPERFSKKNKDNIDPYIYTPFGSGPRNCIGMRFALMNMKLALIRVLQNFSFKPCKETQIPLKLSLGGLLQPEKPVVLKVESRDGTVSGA
T1 sequence (Q9Y5N1 whole entry): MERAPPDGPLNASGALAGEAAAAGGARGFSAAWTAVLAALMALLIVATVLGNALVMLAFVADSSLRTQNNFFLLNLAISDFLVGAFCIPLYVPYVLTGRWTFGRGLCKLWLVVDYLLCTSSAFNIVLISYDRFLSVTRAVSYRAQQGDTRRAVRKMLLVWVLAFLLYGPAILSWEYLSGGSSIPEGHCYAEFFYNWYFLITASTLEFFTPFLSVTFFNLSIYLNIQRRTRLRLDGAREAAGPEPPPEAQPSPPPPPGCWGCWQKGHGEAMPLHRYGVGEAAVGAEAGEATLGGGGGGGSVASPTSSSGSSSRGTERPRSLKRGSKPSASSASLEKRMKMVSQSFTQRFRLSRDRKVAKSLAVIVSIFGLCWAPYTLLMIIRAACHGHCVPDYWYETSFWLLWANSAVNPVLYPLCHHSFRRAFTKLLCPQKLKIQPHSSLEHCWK

SMILES	Activity (Mus musculus [2])	Activity (Mus musculus [3])	Activity (Mus musculus [4])	Activity (Mus musculus [6])	Activity (Mus musculus [7])	Rm [8]	Activity (Mus musculus [9])	Activity (Mus musculus [11])	Activity (Mus musculus [13])	Activity (Mus musculus [14])	Ki (Histamine H3 receptor [18])	further results
CCC(C)(C)c1ccc(OCCCCN2CCCC(C)C2)cc1.O=C(O)C(=O)O (centres undefined)	inactive	Active	Active	inactive	inactive	2.294	Active	Non-Toxic	inactive			Activity (Mus musculus [1]): Toxic; Activity (Rattus norvegicus): inactive; Ki (Histamine H3 receptor [5]): 46 nM; Activity (Mus musculus [10]): Toxic; Activity (Mus musculus [12]): Toxic
CCC(C)(C)c1ccc(OCCCCN2CCCCC2)cc1.O=C(O)C(=O)O	inactive		Active	inactive	inactive	1.883	Active	Non-Toxic	inactive	inactive		Activity (Mus musculus [1]): Toxic; Activity (Rattus norvegicus): inactive; Ki (Histamine H3 receptor [5]): 140 nM; Activity (Mus musculus [10]): Toxic; Activity (Mus musculus [15]): Non-Toxic
CCC(C)(C)c1ccc(OCCCCCCN2CCC(C)CC2)cc1.O=C(O)C(=O)O	inactive	Active	Active	inactive	Active		Active	Non-Toxic	inactive	inactive	60.5 nM	Activity (Mus musculus [16]): Toxic; Activity (Mus musculus [17]): Active
CCC(C)(C)c1ccc(OCCCCCCN2CCCCC2)cc1.O=C(O)C(=O)O	inactive	Active	Active	inactive	inactive	2.456	inactive	Non-Toxic	inactive	inactive	46.5 nM	Activity (Mus musculus [1]): Toxic; Activity (Mus musculus [16]): Toxic; Activity (Mus musculus [15]): Non-Toxic
CCC(C)(C)c1ccc(OCCCCCCCCN2CCCCCC2)cc1.O=C(O)C(=O)O						3.384					182 nM	
CCC(C)(C)c1ccc(OCCCCCN2CCC(C)CC2)cc1											23.4 nM	selectivity ratio at 48 h [19]: 50 to 90; activity at 25 µM (CYP3A4): 325%; selectivity ratio at 48 h [20]: > 1000; IC50 (HEK293): 37.1 µM; IC50 (IMR-32): 27.9 µM
CCC(C)(C)c1ccc(OCCCCCCCCN2CCCCC2)cc1.O=C(O)C(=O)O						3.075					326 nM	
CCC(C)(C)c1ccc(OCCCCCCCN2CCC(C)CC2)cc1.O=C(O)C(=O)O	inactive	Active	Active	inactive	inactive		inactive	Non-Toxic	inactive	inactive	64.4 nM	
COc1cccc2c1C(=O)c1c(O)c3c(c(O)c1C2=O)C[C@@](O)(C(=O)CO)C[C@@H]3O[C@H]1C[C@H](N)[C@H](O)[C@H](C)O1 [DOXORUBICIN]												IC50 (IMR-32): 0.0051 µM
CCC(C)(C)c1ccc(OCCCCCN2CCCCC2)cc1.O=C(O)C(=O)O	inactive	inactive		inactive	inactive	2.172	inactive	Non-Toxic	inactive	inactive	8.8 nM	selectivity ratio at 48 h [19]: 50 to 90; activity at 25 µM (CYP3A4): 21%; selectivity ratio at 48 h [20]: > 1000; IC50 (HEK293): 41.2 µM; Activity (Mus musculus [15]): Non-Toxic; EC50 (Histamine H3 receptor [21]): 157 nM; IC50 (IMR-32): 72.7 µM
CCC(C)(C)c1ccc(OCCCCCCCN2CCCC(C)C2)cc1.O=C(O)C(=O)O (centres undefined)	inactive	Active		inactive	inactive	2.983	inactive	Non-Toxic	inactive	inactive	36.6 nM	Activity (Mus musculus [22]): inactive; Activity (Mus musculus [17]): Active; Activity (Mus musculus [23]): inactive
CCC(C)(C)c1ccc(OCCCCCN2CCCC(C)C2)cc1.O=C(O)C(=O)O (centres undefined)	inactive	Active		inactive	inactive	2.342	inactive	Non-Toxic	inactive	inactive	13.6 nM	selectivity ratio at 48 h [19]: 50 to 90; activity at 25 µM (CYP3A4): 52%; selectivity ratio at 48 h [20]: > 1000; IC50 (HEK293): 25.1 µM; EC50 (Histamine H3 receptor [21]): 164 nM; IC50 (IMR-32): 30.9 µM
CCC(C)(C)c1ccc(OCCCCCCCCN2CCCC(C)C2)cc1.O=C(O)C(=O)O (centres undefined)	inactive	Active		inactive	inactive	3.562	inactive	Non-Toxic	inactive	inactive	121 nM	Activity (Mus musculus [24]): inactive; Activity (Rattus norvegicus): inactive; Activity (Mus musculus [17]): Active; Activity (Mus musculus [25]): Non-Toxic; Activity (Mus musculus [23]): inactive; Activity (Mus musculus [15]): Non-Toxic
CCC(C)(C)c1ccc(OCCCCCCCN2CCCCCC2)cc1.O=C(O)C(=O)O						2.926					128 nM	
